According to paper PMC2754042 (Journal of medicinal chemistry, 2008):
Where a name gives a salt, the structure may show the parent alone. Where a SMILES comes first, the peptide text is derived from it. The star is where a group is joined. Cbz = O=C(OCc1ccccc1)*

Experiments:
[1] = system: Ovarian cancer cell lines; assay: NCI sixty cell panel, ovarian subpanel; format: cell-based; details: Homo sapiens, read-out: pTGI Ovarian
[2] = system: sixty human tumor cell lines; assay: NCI sixty cell panel, mean of full panel; format: cell-based; details: for GI50: read-out: pGI50 MG-MID (converted); for CC50: read-out: pLC50 MG-MID (converted); for IC (TGI): read-out: pTGI MG-MID
BCA2 = assay: Analysis of BCA2 protein stability in MCF7 cells; format: cell-based, human; details: MCF-7 cells, in the presence of cycloheximide (CHX), 16 h
Outline: (§1)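 MCF7 cells (1×10^6) seeded in six-well plates and grown overnight. Cycloheximide (100 µmol/L) given alone, with MG-132 (10 µmol/L), or with test compound for 8 and 16 h in total. Lysates Western blotted with polyclonal anti-BCA2 (1:800), monoclonal anti-β-actin (1:5000) and monoclonal anti-C-erbB2 (1:2000). Band mean grey value and integrated density expressed relative to control sample; protein levels normalised to β-actin.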

HL60 and HL60 ρ^0 cells = assay: 2-day MTT cell proliferation assay in HL60 and HL60ρ0 cells; format: cell-based; details: Homo sapiens, HL-60, 48 h, read-out: IC50 for cell proliferation
Outline: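 Cells exposed to test compound for 48 h, then MTT reduction read as a measure of proliferation. IC50 for cell proliferation derived from the readings.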

[3] = system: PMET, B1647, HEL and M07e; assay: PMET inhibition in human leukemic cell lines B1647, HEL and M07e; format: cell-based; details: read-out: PMET inhibition IC50
Outline: (§2)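 Plasma membrane electron transport assay: leukemic cells (10^5 per well in 0.1 ml) pretreated 30 min with test compound in DMSO (<0.1% final). WST-1 and mPMS then added (final 500 µM and 20 µM). WST-1 reduction followed in real time at 450 nm and expressed as % of control.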

[4] = system: plasma membrane electron transport (PMET), HL60 and HL60ρ^0 cells; assay: PMET inhibition; format: cell-based, human; details: at 200 µM, 30 min pretreatment
Outline: as §2

Melanoma cell lines = assay: NCI sixty cell panel, melanoma subpanel; format: cell-based; details: Homo sapiens, read-out: pTGI Melanoma
[5] = system: panel of 36 human tumor cell lines; assay: Oncotest 36 cell line assay; format: cell-based; details: four days exposure
Outline: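 Panel of 36 lines: 24 derived from patient tumor xenografts passaged subcutaneously in nude mice, 12 commercial. Grown at 37°C, 5% CO2, in RPMI 1640 with 10% fetal calf serum and 0.1 mg/ml gentamicin. Test compound added one day after plating, at 5 concentrations, for four days. DNA content read by propidium iodide fluorescence. Three independent experiments, each in triplicate; IC70 values.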

[6] = system: leukemia cell lines HL-60, K562, MOLT-4, CCRF-CEM, RPMI-8226, SR; assay: Hollow fiber assay; format: in vivo, human; details: panel of six leukemia cell lines
HL-60-TB leukemia = assay: Human tumor xenograft in nude mice; format: in vivo; details: HL-60-TB leukemia xenograft in nude mice
Leukemia cell lines = assay: NCI sixty cell panel, leukemia subpanel; format: cell-based; details: Homo sapiens; for IC (TGI): read-out: pTGI Leukemia
NSCLC cell lines = assay: NCI sixty cell panel, NSCLC subpanel; format: cell-based; details: Homo sapiens, read-out: pTGI NSCLC
Colon cancer cell lines = assay: NCI sixty cell panel, colon subpanel; format: cell-based; details: Homo sapiens, read-out: pTGI Colon
CNS cancer cell lines = assay: cells; format: cell-based; details: Homo sapiens, read-out: pTGI CNS
Renal cancer cell lines = assay: NCI sixty cell panel, renal subpanel; format: cell-based; details: Homo sapiens, read-out: pTGI Renal
[7] = system: Prostate cancer cell lines; assay: cells; format: cell-based; details: Homo sapiens, read-out: pTGI Prostate
Breast cancer cell lines = assay: NCI sixty cell panel, breast subpanel; format: cell-based; details: Homo sapiens, read-out: pTGI Breast
C-erbB2 = assay: Stability of C-erbB2 and β-actin in MCF-7 cells; format: cell-based, human; details: Western blot
Outline: as §1

Row | Compound | GI50 [2] [µM] | CC50 [2] [µM] | IC (TGI) [2] [µM] | other results
1 | O=C1Nc2ccc(F)cc2/C1=C\c1cccc(/C=C2/C(=O)Nc3ccc(F)cc32)n1 [Compound 3h] | 3.24 | 60.3 | 11.7 | IC (TGI) [1]: 25.1 µM
2 | CC(C)C[C@@H](C=O)NC(=O)[C@H](CC(C)C)NC(=O)[C@H](CC(C)C)NC(=O)OCc1ccccc1 [MG-132, Z-Leu-Leu-Leu-al] (Cbz-Leu-Leu-Leu-aldehyde) | – | – | – | increase of BCA2 protein compared to CHX treatment (BCA2): more than 10 fold
3 | COc1cc2c(cc1C)NC(=O)/C2=C/c1cccc(/C=C2/C(=O)Nc3cc(C)c(OC)cc32)n1 [Compound 3n] | 51.3 | – | 95.5 | –
4 | O=C1Nc2cc(Cl)ccc2/C1=C\c1cccc(/C=C2/C(=O)Nc3cc(Cl)ccc32)n1 [Compound 3l] | 2.04 | 39.8 | 8.71 | –
5 | O=C1Nc2ccc(Cl)cc2/C1=C\c1cccc(/C=C2/C(=O)Nc3ccc(Cl)cc32)n1 [Compound 3c] | 1.07 | 16.2 | 3.39 | IC50 (HL60 and HL60 ρ^0 cells): 3 to 8 µM
6 | O=C1Nc2ccc(O)cc2/C1=C\c1cccc(/C=C2/C(=O)Nc3ccc(O)cc32)n1 [Compound 3e] | 39.8 | 97.7 | 87.1 | IC50 [3]: 40 to 50 µM
7 | Cc1cc2c(cc1O)/C(=C\c1cccc(/C=C3/C(=O)Nc4cc(C)c(O)cc43)n1)C(=O)N2 [Compound 3m] | 69.2 | – | 97.7 | –
8 | O=C1Nc2ccc(C(=O)O)cc2/C1=C\c1cccc(/C=C2/C(=O)Nc3ccc(C(=O)O)cc32)n1 [Compound 3i] | – | 89.1 | 83.2 | PMET inhibition [4]: inactive
9 | COc1ccc2c(c1)/C(=C\c1cccc(/C=C3/C(=O)Nc4ccc(OC)cc43)n1)C(=O)N2 [Compound 3d] | 1.2 | 39.8 | 7.08 | IC (TGI) (Melanoma cell lines): 3.98 µM; mean IC70 [5]: 0.56 µg/mL; IC50 [3]: 30 to 45 µM; hollow fiber assay combined i.p. + s.c. score [6]: 22; distal site antitumor activity in xenograft (HL-60-TB leukemia): did not show significant activity
10 | O=c1[nH]/c(=C\c2c[nH]c3ccccc23)c(=O)[nH]/c1=C\c1c[nH]c2ccccc12 [Compound 9a] | 81.3 | – | – | PMET inhibition [4]: inactive
11 | CC[C@]1(O)C[C@H]2CN(CCc3c([nH]c4ccccc34)[C@@](C(=O)OC)(c3cc4c(cc3OC)N(C=O)[C@H]3[C@@](O)(C(=O)OC)[C@H](OC(C)=O)[C@]5(CC)C=CCN6CC[C@]43[C@@H]65)C2)C1 [Vincrist ine sulfate, reference compound] | 0.2 | – | 10 | IC (TGI) (Leukemia cell lines): 15.8 µM; IC (TGI) (NSCLC cell lines): 15.8 µM; IC (TGI) (Colon cancer cell lines): 3.98 µM; IC (TGI) (CNS cancer cell lines): 6.31 µM; IC (TGI) (Melanoma cell lines): 7.94 µM; IC (TGI) [1]: 20 µM; IC (TGI) (Renal cancer cell lines): 20 µM; IC (TGI) [7]: 6.31 µM; IC (TGI) (Breast cancer cell lines): 7.94 µM
12 | CN1C(=O)/C(=C/c2cccc(/C=C3/C(=O)N(C)c4ccccc43)n2)c2ccccc21 [Compound 3o] | 8.13 | 49 | 26.9 | IC (TGI) (Leukemia cell lines): 15.8 µM; IC (TGI) [7]: 39.8 µM; PMET inhibition [4]: inactive
13 | O=C(O)CCC(=O)c1ccc2c(c1)/C(=C\c1cccc(/C=C3/C(=O)Nc4ccc(C(=O)CCC(=O)O)cc43)n1)C(=O)N2 [Compound 3f] | 75.9 | – | 95.5 | –
14 | O=C1Nc2ccccc2/C1=c1/[nH]c(=O)/c(=C2/C(=O)Nc3ccccc32)[nH]c1=O [Compound 7a] | 89.1 | – | – | –
15 | O=C1Nc2cccc(Cl)c2/C1=C\c1cccc(/C=C2/C(=O)Nc3cccc(Cl)c32)n1 [Compound 3b] | 0.457 | – | – | IC (TGI) (Colon cancer cell lines): 5.01 µM; IC (TGI) (Melanoma cell lines): 3.16 µM; IC (TGI) [1]: 2.82 µM; mean IC70 [5]: 0.35 µg/mL; effects on β-actin or the oncogenic receptor C-erbB2 (C-erbB2): No effects; IC50 (HL60 and HL60 ρ^0 cells): 3 to 8 µM; IC50 [3]: 15 to 30 µM
16 | CN(C)c1ccc2c(c1)/C(=C\c1cccc(/C=C3/C(=O)Nc4ccc(N(C)C)cc43)n1)C(=O)N2 [Compound 3g] | 5.37 | 91.2 | 40.7 | IC (TGI) (Renal cancer cell lines): 50.1 µM; PMET inhibition [4]: inactive
17 | CC(=O)n1c(=O)/c(=C/c2c[nH]c3ccccc23)n(C(C)=O)c(=O)/c1=C/c1c[nH]c2ccccc12 [Compound 8a] | 74.1 | – | 91.2 | IC (TGI) (Renal cancer cell lines): 50.1 µM; PMET inhibition [4]: inactive
18 | O=C1Nc2ccc(S(=O)(=O)O)cc2/C1=C\c1cccc(/C=C2/C(=O)Nc3ccc(S(=O)(=O)O)cc32)n1 [Compound 3k] | 97.7 | – | – | –
19 | O=C1Nc2ccccc2/C1=C\c1cccc(/C=C2/C(=O)Nc3ccccc32)n1 [Compound 3a] | 0.457 | 14.1 | – | IC (TGI) (Renal cancer cell lines): 1.62 µM; IC (TGI) (Breast cancer cell lines): 2 µM
20 | COc1ccc2[nH]cc(/C=c3\[nH]c(=O)/c(=C/c4c[nH]c5ccc(OC)cc45)[nH]c3=O)c2c1 [Compound 9b] | 93.3 | – | – | –
21 | O=C1Nc2ccc(Br)cc2/C1=C\c1cccc(/C=C2/C(=O)Nc3ccc(Br)cc32)n1 [Compound 3j] | 8.32 | 56.2 | – | IC (TGI) [1]: 25.7 µM
22 | COc1ccc2c(c1)/C(=C\c1cccc(/C=C3/C(=O)N(C)c4ccc(OC)cc43)n1)C(=O)N2C [Compound 3p] | 1.74 | 43.7 | 12.3 | GI50 (Leukemia cell lines; read-out: pGI50 Leukemia (converted)): 1.17 µM; IC (TGI) [1]: 31.6 µM; IC (TGI) (Breast cancer cell lines): 20 µM
